Screens as filed in PubChem.
BAP1 block = blocks human BAP1 ubiquitin-AMC hydrolysis | Q92560 | recombinant BAP1, Ub-AMC hydrolysis fluorescence kinetic; stronger effect = lower value | calls only at 20 µM | actives 0.48% (n = 72,000);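 active = activity remaining at or below 50% of control, provided the compound also passes the data quality filters; inactive = the rest, including low values that fail the filters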
tolC growth inh = growth inhibitors of E. coli BW25113 tolC mutant. OD615. growth inhibition, % at 10 µM (by protocol). actives 2.2% (n = 65,000);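 active = growth inhibition at or above a cutoff equal to the mean over every tested compound plus 3 SD, cut at about 60% in these data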;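 note: growth measured after 20 h incubation at 37 °C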
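Material: E. coli BW25113 ΔtolC::kan, tolC deletion mutant strain. Measure: percent growth inhibition. Schedule: 37 °C, 20 h exposure. Doses: single-point testing at 10 µM. Signal: A615 absorbance measurement. Buffer or medium: kanamycin-containing LB broth (50 µg/mL).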
E coli WT exp = blocks growth of wild type E. coli BW25113; AID 710; actives 0.15% (n = 98,000); growth inhibition, % at 100 µM; OD600 absorbance;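 active = growth inhibition above about 50% at one test dose, limit read from the data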;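 note: growth measured after 20 h incubation at 37 °C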
M1 antagonist = blocks the rat M1 muscarinic receptor response to acetylcholine; CHO-M1 cells, Fluo-4 calcium, ACh EC80 antagonist mode; stronger effect = lower value; B-score at 10 µM; actives 3.4% (n = 64,000);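 active = calcium fluorescence response, raw or row-and-column corrected B-score, differing from the plate sample mean either way at a set confidence level, mostly lower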
Target sequence (P08482 whole entry, looked up): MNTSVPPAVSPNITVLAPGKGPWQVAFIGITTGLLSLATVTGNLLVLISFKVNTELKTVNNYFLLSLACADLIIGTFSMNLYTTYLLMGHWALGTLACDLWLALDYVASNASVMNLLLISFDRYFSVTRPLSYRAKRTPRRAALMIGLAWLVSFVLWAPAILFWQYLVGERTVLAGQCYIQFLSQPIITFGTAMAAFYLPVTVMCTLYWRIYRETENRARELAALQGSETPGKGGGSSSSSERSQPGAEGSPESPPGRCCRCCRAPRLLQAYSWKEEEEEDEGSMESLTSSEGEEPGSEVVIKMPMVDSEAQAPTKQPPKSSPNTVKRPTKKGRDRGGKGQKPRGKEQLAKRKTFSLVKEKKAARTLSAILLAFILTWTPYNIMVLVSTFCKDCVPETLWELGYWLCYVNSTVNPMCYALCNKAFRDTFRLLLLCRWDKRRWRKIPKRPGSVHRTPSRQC
M1 agonist = agonists of M1 muscarinic receptor; CHO-M1 cells, Fluo-4 calcium fluorescence, agonist mode; stronger effect = higher value; B-score at 10 µM; actives 3% (n = 64,000); AID 626;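 active = fluorescence rise, raw or as B-score row- and column-corrected plate score, outside the 99.7% band of its plate's samples, either direction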
Hsp90 block = displaces geldanamycin probe from tumor Hsp90; inhibition, % at 30 µM; AID 429; P07900; actives 0.35% (n = 64,000); NCI-N417 lysate Hsp90, Cy3B-geldanamycin FP displacement;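 active = inhibition above 50%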
M1 antag conf = confirmation of rat M1 muscarinic receptor antagonists | shares compounds with M1 antagonist | calcium response (max-min fluorescence) at 10 µM | CHO-M1 cells, Fluo-4 calcium, ACh EC80 antagonism; stronger effect = lower value | actives 43% (n = 1,700) | AID 677;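 active = calcium response below the same-plate mean of wells given acetylcholine alone at its 80%-effect dose, minus 3 SD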
mGluR4 antag = acts on human mGluR4 in M1 antagonist selectivity test | shares compounds with M1 antagonist | CHO-mGluR4 calcium flux, Fluo-4 fluorescence, glutamate EC80; stronger effect = lower value | fluorescence response (max-min) at 10 µM | actives 0.9% (n = 1,700) | AID 678;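 active = fluorescence response below the plate's average for near-maximal glutamate wells, less 3 SD of those wells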;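 note: raw unnormalized fluorescence span taken in the window right after glutamate addition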
Of the large screens only hits and unclear results are named; the others gave an inactive call (follow-up assays come after a bar, where shown). The list is not random: actives were taken first. Their share in the collection is about 5.1%.

Cc1noc(C)c1S(=O)(=O)N1CCC(C(=O)N2CCN(c3ccc(F)cc3)CC2)CC1	M1 antagonist -1.9 | M1 antag conf inactive | mGluR4 antag inactive
Cc1ccc(S(=O)(=O)N2CCC(C(=O)N3CCC[C@H]3C(=O)NC3CCS(=O)(=O)C3)CC2)cc1 (stereo not given in full)	none
CS(=O)(=O)N1CCN(C(=O)C2c3ccccc3Oc3ccccc32)CC1	M1 antagonist -2.2 | M1 antag conf 365 | mGluR4 antag inactive
CC(C)(C)c1cc(C(=O)NCc2ccccc2)ccn1	M1 antagonist -4.2 (no result: BAP1 block, tolC growth inh, Hsp90 block) | M1 antag conf inactive | mGluR4 antag inactive
Clc1ccccc1OCCCCN1CCCC1	M1 antagonist -1.7 | M1 antag conf inactive | mGluR4 antag inactive
CC(C)Cn1c(N)c(C(=O)COC(=O)c2cc(-c3ccco3)nc3ccccc23)c(=O)n(C)c1=O	none
COC(=O)c1cc(Br)c(=O)n(CCc2ccc(F)cc2)c1	M1 antagonist -4 | M1 antag conf inactive | mGluR4 antag inactive
CCCCOC(=O)c1ccc(NC(=O)Nc2ccc(OC)c(OC)c2)cc1	none (no result: BAP1 block, tolC growth inh, M1 antagonist, M1 agonist, Hsp90 block)
CCOc1ccc2c(c1)c1nnc(SCC(=O)N3CCC(C)CC3)nc1n2C	M1 antagonist -4.6 | M1 antag conf 333 | mGluR4 antag inactive
CC1CCN(S(=O)(=O)c2ccc3c(c2)oc(=O)n3CC(=O)N2c3ccccc3CC2C)CC1 (stereo not given)	none
CCN1C(=O)NC(c2ccc([N+](=O)[O-])cc2)C(C(=O)OC(C)C)=C1C (stereo not given)	none (no result: tolC growth inh, E coli WT exp, M1 antagonist, M1 agonist, Hsp90 block)
Cc1noc(C)c1S(=O)(=O)Nc1ccc(C(=O)NC2CCCCCC2)cc1	none
CCSc1sccc1C1C(C#N)=C(N)N(c2cccnc2)C2=C1C(=O)CC(C)(C)C2 (stereo not given)	M1 antagonist -5.1 | M1 antag conf inactive | mGluR4 antag inactive
O=C(O)c1cc(-c2cccs2)nc2cc3c(cc12)OCCO3	M1 antagonist -0.77 (not shown: BAP1 block) | M1 antag conf inactive | mGluR4 antag inactive
CCOC(=O)Nc1ccc2c(c1)Sc1ccccc1N2C(=O)CCN1CCOCC1	M1 antagonist -3.5 | M1 antag conf 317 | mGluR4 antag inactive
COc1cc(OC)c(OC)cc1C=Nc1c(C)n(C)n(-c2ccccc2)c1=O	none (no result: tolC growth inh, E coli WT exp, M1 antagonist, M1 agonist, Hsp90 block)
CC(=O)Nc1ccc(S(=O)(=O)N2CCN(C34CC5CC(CC(C5)C3)C4)CC2)cc1	M1 antagonist -3.1 | M1 antag conf inactive | mGluR4 antag inactive
Cc1noc(C)c1S(=O)(=O)Nc1ccc(C(=O)N2CCN(c3ccc(Cl)cc3)CC2)cc1	M1 antagonist -2.4 | M1 antag conf inactive | mGluR4 antag inactive
COc1cc(C(=O)NCC(=O)n2nc(C)cc2C)cc(OC)c1OC	none
COc1cccc(CN2C(=O)CCC2(C)C(=O)NC2CCCCC2)c1 (stereo not given)	M1 antagonist -3.5 | M1 antag conf inactive | mGluR4 antag inactive
CCOC(=O)c1c(C)[nH]c(C(=O)CN2C(=O)NC(C)(c3ccc(C)cc3)C2=O)c1C (stereo not given)	none (no result: E coli WT exp)
CC1CCCCN1CCn1cnc2c([nH]c3ccccc32)c1=O (stereo not given)	M1 antagonist -6.9 | M1 antag conf 355 | mGluR4 antag inactive
CC(C)(C)c1ccc(-c2csc(NC(=O)c3cccc([N+](=O)[O-])c3)n2)cc1	none (no result: tolC growth inh, E coli WT exp, M1 antagonist, M1 agonist, Hsp90 block)
Cc1ccc2nc(-c3ccc4c(c3)OCCO4)cc(C(=O)O)c2c1	none
CC(Oc1ccc(Cl)cc1Cl)C(=O)NCc1ccncc1 (stereo not given)	M1 antagonist -2.4 (no result: BAP1 block, Hsp90 block) | M1 antag conf inactive | mGluR4 antag inactive
N#CCSc1nc2scc(-c3cccs3)c2c(=O)n1CCc1ccccc1	M1 antagonist -3.3 (not shown: BAP1 block) | M1 antag conf inactive | mGluR4 antag inactive
COc1cc([N+](=O)[O-])cc(C=Nc2cc(-c3nc4cc(C)ccc4o3)ccc2Br)c1O	none (no result: tolC growth inh, E coli WT exp, M1 antagonist, M1 agonist, Hsp90 block)
CCc1sc(NC(=O)COC)nc1-c1ccccc1	M1 antagonist -5.9 | M1 antag conf 456 | mGluR4 antag inactive
